Data on 10 compounds can be found in ChEMBL document CHEMBL4371040, “Triazolopyrimidine and triazolopyridine scaffolds as TDP2 inhibitors” (Bioorg Med Chem Lett, 2019).

Some results are limits rather than exact numbers.

A short description of data set [1]: Solubility of the compound in DMSO. The data set is classed as physicochemical.
The nature of data set [2]: Solubility of the compound in pH 7.4 Tris HCl buffer. The format is physicochemical.
Data set [3] can be described thus: Permeability of the compound at 10 uM after 5 hrs by PAMPA. The format is ADME. The following applies: read-out: permeability. The procedure, abridged:
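Parallel artificial membrane permeability assay reported as effective permeability Pe (10−6 cm/s). Pe > 1.5 is taken as high permeability.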
In general terms: PAMPA measures passive passage across an artificial lipid membrane.

Data set [4] concerns the target T1, Tyrosyl-DNA phosphodiesterase 2 (Homo sapiens, UniProt O95551).
T1 sequence (O95551 whole entry): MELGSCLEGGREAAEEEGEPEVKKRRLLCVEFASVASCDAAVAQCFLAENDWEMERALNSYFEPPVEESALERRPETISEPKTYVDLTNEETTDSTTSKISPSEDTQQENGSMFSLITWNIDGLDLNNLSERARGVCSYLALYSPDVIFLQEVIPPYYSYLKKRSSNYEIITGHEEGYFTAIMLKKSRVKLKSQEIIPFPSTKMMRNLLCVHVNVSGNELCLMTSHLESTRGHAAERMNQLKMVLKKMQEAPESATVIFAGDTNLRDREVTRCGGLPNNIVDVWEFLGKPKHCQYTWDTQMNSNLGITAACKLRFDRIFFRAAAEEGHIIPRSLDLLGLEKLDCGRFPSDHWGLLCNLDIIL
The data set can be described thus: Inhibition of recombinant human TDP2 using T5PNP as substrate preincubated for 10 mins followed by substrate addition and measured after 30 mins.

In data set [5] the test system is HepG2. The data set can be described thus: Cytotoxicity against human HepG2 cells after 72 hrs by MTT assay. The data set is classed as cell-based. The following applies: hepg2, 72 h. The procedure, abridged: (§1)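 Compounds tested at 50 μM and 100 μM to give CC50. Two independent experiments were run, each in triplicate.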
The subject of data set [6] is HeLa. The data set can be described thus: Cytotoxicity against human HeLa cells after 72 hrs by MTT assay. The data set is classed as cell-based. The gist of the method:
as §1

On to `O=C(Nc1nc2nc(-c3ccccc3)ccn2n1)c1cccc([N+](=O)[O-])c1`, for which the solubility result in data set [1] and in data set [2] was “Soluble” each time. Moreover, the Papp at 5 h, 10 µM in data set [3] amounted to 0.16 ×10⁻⁶ cm/s.

Take `O=C(Nc1nc2nc(-c3ccccc3)ccn2n1)c1cccc(Br)c1`: the solubility result in data set [1] is given as “Insoluble”.

`N#Cc1cccc(C(=O)Nc2nc3nc(-c4ccccc4)ccn3n2)c1`: the solubility result in data set [1] is listed as “Insoluble”.

As for `O=C(Nc1nc2nc(-c3ccccc3)ccn2n1)c1ccccc1`, the solubility entry in data set [1] is on record as “Insoluble”.

As to `NC1=CC(N)=C2C=CC(=O)N=C2C1=O`, the Papp at 5 h, 10 µM in data set [3] came to 0.095 ×10⁻⁶ cm/s. In addition, the IC50 in data set [4] turned out to be 1.7 µM.

On to `O=C(Nc1nc2cc(-c3ccccc3)ccn2n1)c1cccc(Cl)c1`, for which, in data set [3], the Papp at 5 h, 10 µM was found to be 0.9 ×10⁻⁶ cm/s. Also, the CC50 in data set [5] and in data set [6] was more than 100 µM in each case.

In the case of `O=C(Nc1nc2cc(-c3cccnc3)ccn2n1)c1cccc(Cl)c1`, the Papp at 5 h, 10 µM in data set [3] worked out at 6.3 ×10⁻⁶ cm/s. The CC50 in data set [5] and in data set [6] was more than 100 µM each time.

Turning to `O=C(Nc1nc2nc(-c3ccccc3)ccn2n1)c1cccc(C(F)(F)F)c1`, the solubility entry in data set [1] was “Insoluble”.

As for `O=C(Nc1nc2nc(-c3ccccc3)ccn2n1)c1ccc([N+](=O)[O-])cc1`, the solubility entry in data set [1] was “Insoluble”.

In the case of `O=C(Nc1nc2cc(-c3ccccc3)ccn2n1)c1cccc([N+](=O)[O-])c1`, the Papp at 5 h, 10 µM in data set [3] stood at 0.15 ×10⁻⁶ cm/s.

The term IC50 denotes the concentration that gives 50% inhibition. In general, CC50 refers to the concentration giving 50% cytotoxicity.
